Experimental data as given in paper PMC3378324 (Febs Letters, 2012).

Experiments:
[1] = SAXS; apo; compared with 190 ± 10 Å; ref [12]; cited from earlier work
[2] = test system: Hck-SH3, Fyn(WT)-SH3, and Fyn(R96I)-SH3; experiment: NMR 1H-15N HSQC, comparison across SH3 domains; format: binding; details: 1 equivalent of ALIXV+PRR
Hck-SH3-GST = experiment: GST pull-down, SDS-PAGE and Coomassie blue staining; format: binding, human; details: in vitro
Procedure, shortened: (§1)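 Partner protein: human Alix fragment ALIX_V+PRR (residues 362–760, V domain plus SH3-binding proline-rich region), expressed with an N-terminal His6-Smt3 tag in E. coli BL21(DE3). Baits were GST-fused SH3 domains (Hck; Fyn wild-type; Fyn RT-loop mutant with Arg96 replaced by Ile). In vitro GST pull-down; bound protein resolved by SDS-PAGE and visualised by Coomassie blue staining.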

Fyn(R96I)-SH3-GST = experiment: as above; format: binding; details: in vitro
Procedure, shortened: as §1

Hck = details: ref [12]; cited from earlier work

B1: ALIXV+PRR: Human Alix recombinant construct (ALIXV+PRR) consisting of residues 362–760 (protein)
chain: SVQQSLAAYNQRKADLVNRSIAQMREATTLANGVLASLNLPAAIEDVSGDTVPQSILTKSRSVIEQGGIQTVDQLIKELPELLQRNREILDESLRLLDEEEATDNDLRAKFKERWQRTPSNELYKPLRAEGTNFRTVLDKAVQADGQVKECYQSHRDTIVLLCKPEPELNAAIPSANPAKTMQGSEVVNVLKSLLSNLDEVKKEREGLENDLKSVNFDMTSKFLTALAQDGVINEEALSVTELDRVYGGLTTKVQESLKKQEGLLKNIQVSHQEFSKMKQSNNEANLREEVLKNLATAYDNFVELVANLKEGTKFYNELTEILVRFQNKCSDIVFARKTERDELLKDLQQSIAREPSAPSIPTPAYQSSPAGGHAPTPPTPAPRTMPPTKPQPPARPPP
modifications: left off: His6-Smt3, N-terminal, state not stated
- maximum diameter (Dm) compared with Fyn(R96I)-SH3-bound ALIXV+PRR [1]: the same
- involvement of nSrc loop, Hck-SH3 versus Fyn(R96I)-SH3 [2]: the nSrc loop seems to be more involved in the Hck-SH3–ALIXV+PRR interaction than in the Fyn(R96I)-SH3–ALIXV+PRR interaction
- GST pull-down binding (Hck-SH3-GST): binding
- GST pull-down binding (Fyn(R96I)-SH3-GST): binding

B2: Alix: ALG-2 (apoptosis-linked gene 2)-interacting protein X, an adapter protein (protein, UniProt Q8WUM4 2-868, looked up)
Programmed cell death …: ATFISVQLKKTSEVDLAKPLVKFIQQTYPSGGEEQAQYCRAAEELSKLRRAAVGRPLDKHEGALETLLRYYDQICSIEPKFPFSENQICLTFTWKDAFDKGSLFGGSVKLALASLGYEKSCVLFNCAALASQIAAEQNLDNDEGLKIAAKHYQFASGAFLHIKETVLSALSREPTVDISPDTVGTLSLIMLAQAQEVFFLKATRDKMKDAIIAKLANQAADYFGDAFKQCQYKDTLPKEVFPVLAAKHCIMQANAEYHQSILAKQQKKFGEEIARLQHAAELIKTVASRYDEYVNVKDFSDKINRALAAAKKDNDFIYHDRVPDLKDLDPIGKATLVKSTPVNVPISQKFTDLFEKMVPVSVQQSLAAYNQRKADLVNRSIAQMREATTLANGVLASLNLPAAIEDVSGDTVPQSILTKSRSVIEQGGIQTVDQLIKELPELLQRNREILDESLRLLDEEEATDNDLRAKFKERWQRTPSNELYKPLRAEGTNFRTVLDKAVQADGQVKECYQSHRDTIVLLCKPEPELNAAIPSANPAKTMQGSEVVNVLKSLLSNLDEVKKEREGLENDLKSVNFDMTSKFLTALAQDGVINEEALSVTELDRVYGGLTTKVQESLKKQEGLLKNIQVSHQEFSKMKQSNNEANLREEVLKNLATAYDNFVELVANLKEGTKFYNELTEILVRFQNKCSDIVFARKTERDELLKDLQQSIAREPSAPSIPTPAYQSSPAGGHAPTPPTPAPRTMPPTKPQPPARPPPPVLPANRAPSATAPSPVGAGTAAPAPSQTPGSAPPPQAQGPPYPTYPGYPGYCQMPMPMGYNPYAYGQYNMPYPPVYHQSPGQAPYPGPQQPSYPFPQPPQQSYYPQQ
- binding to and activation of Hck (Hck): binds to and activates Hck
